Where “and” joins values, the source holds several entries; their conditions need not be identical. Equal values may be shown once. Entries after “also recorded” stand apart in the source; their conditions may differ.
Key:
α1A-AR = target: T1, α1A-AR (Homo sapiens, UniProt P35348); experiment: Western blot analysis of α1A-AR level in α1A-AR stably transfected HEK293 cells; format: cell-based; conditions: for DC50: read-out: DC50 (concentration required for 50% protein degradation) of α1A-AR, α1A-AR stably transfected HEK293 cells, 12 h, Western blot; for effect on α1A-AR level (Western blot, in words): α1A-AR HEK293 cells, indicated concentrations 12 h, 3 μmol/L for indicated time
T1 sequence (P35348 1-466): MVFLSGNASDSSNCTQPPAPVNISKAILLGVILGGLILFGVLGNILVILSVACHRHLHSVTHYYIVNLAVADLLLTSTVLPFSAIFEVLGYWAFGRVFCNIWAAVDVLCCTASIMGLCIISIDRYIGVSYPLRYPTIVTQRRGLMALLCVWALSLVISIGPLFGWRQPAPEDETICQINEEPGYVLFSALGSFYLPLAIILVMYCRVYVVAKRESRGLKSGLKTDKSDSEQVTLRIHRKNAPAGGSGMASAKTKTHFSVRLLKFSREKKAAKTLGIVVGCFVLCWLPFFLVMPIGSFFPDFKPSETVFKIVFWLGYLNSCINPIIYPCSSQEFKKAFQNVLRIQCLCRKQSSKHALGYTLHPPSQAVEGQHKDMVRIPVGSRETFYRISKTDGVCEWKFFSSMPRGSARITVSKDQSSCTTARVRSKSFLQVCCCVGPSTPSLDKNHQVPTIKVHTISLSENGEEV

PC-3 cells = experiment: CCK-8 antiproliferation assay on PC-3 cells; format: cell-based; conditions: for antiproliferation activity on PC-3 cells (in words): 1–100 μmol/L, 48 h; for IC50: Homo sapiens, PC-3, 48 h, read-out: antiproliferative activity IC50
Procedure, shortened: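 PC-3 cells in RPMI-1640 with 10% FBS, 37 °C, 5% CO2. Seeded at 5000 cells/well, left 24 h, then exposed to test compound for 48 h; controls received DMSO only. CCK-8 reagent (WST-8/PMS) was added for 1 h at 37 °C and absorbance read at 450 nm. Viability was calculated against untreated-cell and cell-free blank wells.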

α1B-AR = target: T2, α1B-AR (Homo sapiens, UniProt P35368); experiment: Western blot analysis of α1B-AR level in stably transfected HEK293 cells; format: cell-based; conditions: 12 h
T2 sequence (P35368 1-520): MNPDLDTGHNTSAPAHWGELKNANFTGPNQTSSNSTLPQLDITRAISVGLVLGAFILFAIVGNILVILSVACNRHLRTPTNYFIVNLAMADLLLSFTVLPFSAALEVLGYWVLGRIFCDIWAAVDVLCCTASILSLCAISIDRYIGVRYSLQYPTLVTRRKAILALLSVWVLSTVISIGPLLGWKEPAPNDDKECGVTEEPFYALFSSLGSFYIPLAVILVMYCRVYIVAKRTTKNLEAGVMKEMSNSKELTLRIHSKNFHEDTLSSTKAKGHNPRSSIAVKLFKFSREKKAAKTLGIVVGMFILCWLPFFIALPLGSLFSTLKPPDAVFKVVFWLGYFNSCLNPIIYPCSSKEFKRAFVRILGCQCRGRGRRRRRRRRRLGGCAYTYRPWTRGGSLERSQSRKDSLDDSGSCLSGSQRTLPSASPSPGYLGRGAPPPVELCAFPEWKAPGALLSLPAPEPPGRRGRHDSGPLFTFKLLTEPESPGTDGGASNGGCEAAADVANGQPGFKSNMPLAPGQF

α1D-AR = target: T3, α1D-AR (Homo sapiens, UniProt P25100); experiment: Western blot analysis of α1D-AR level in stably transfected HEK293 cells; format: cell-based; conditions: 12 h
T3 sequence (P25100 1-572): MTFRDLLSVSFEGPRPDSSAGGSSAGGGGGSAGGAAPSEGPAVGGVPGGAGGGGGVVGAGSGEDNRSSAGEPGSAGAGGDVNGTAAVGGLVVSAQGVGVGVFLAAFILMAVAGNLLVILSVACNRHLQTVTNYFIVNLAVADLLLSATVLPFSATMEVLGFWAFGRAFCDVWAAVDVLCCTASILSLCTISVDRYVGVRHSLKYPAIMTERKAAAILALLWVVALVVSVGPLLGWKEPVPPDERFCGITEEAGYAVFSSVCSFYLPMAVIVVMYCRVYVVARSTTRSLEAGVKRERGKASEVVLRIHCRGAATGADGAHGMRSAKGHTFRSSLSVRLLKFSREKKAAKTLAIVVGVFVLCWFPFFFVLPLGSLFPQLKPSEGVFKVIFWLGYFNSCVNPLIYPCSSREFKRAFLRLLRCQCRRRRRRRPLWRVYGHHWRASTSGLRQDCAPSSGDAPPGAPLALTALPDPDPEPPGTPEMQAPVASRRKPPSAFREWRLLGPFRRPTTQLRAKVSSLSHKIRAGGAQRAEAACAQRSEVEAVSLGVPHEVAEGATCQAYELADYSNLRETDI

[1] = test system: PC-3 derived prostate cancer xenografts; experiment: PC-3 tumor xenograft model in nude mice; format: in vivo; conditions: 50 mg/kg daily intraperitoneal, two weeks
Procedure, shortened: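 Four-week-old nude mice were given PC-3 cells subcutaneously (10⁶ cells/mouse). At 400 mm³ tumour volume they were split into two groups (n = 5). Each group received test compound or vehicle (10% DMSO + 10% PEG400 + 80% saline) i.p. daily for two weeks. Caliper tumour volume and body weight were taken every 2–3 days. Tumours were harvested 12 h after the last dose.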

Row | Structure (SMILES) | DC50 (α1A-AR) | effect on α1A-AR level (Western blot, in words) (α1A-AR) | IC50 (PC-3 cells) [µM] | antiproliferation activity on PC-3 cells (in words) (PC-3 cells) | further results
1 | COc1cc2nc(N3CCN(C(=O)c4cn(CCOCCOCCOCC(=O)Nc5cccc6c5C(=O)N(C5CCC(=O)N(C)C5=O)C6=O)nn4)CC3)nc(N)c2cc1OC (centres unmarked) [Compound 11, 2-(2-(2-(2-(4-(4-(4-Amino-6,7-dimethoxyquinazolin-2-yl)piperazine-1-carbonyl)-1H-1,2,3-triazol-1-yl)ethoxy)ethoxy)ethoxy)-N-(2-(1-methyl-2,6-dioxopiperidin-3-yl)-1,3-dioxoisoindolin4-yl)acetamide] |  | incapable of inducing α1A-AR degradation |  |  | 
2 | COc1cc2nc(N3CCN(C(=O)c4ccco4)CC3)nc(N)c2cc1OC [Prazosin, prazosin, reference compound] |  |  | 11.7 |  | 

More lines, main results first:

Row | DC50 (α1A-AR) | effect on α1A-AR level (Western blot, in words) (α1A-AR) | IC50 (PC-3 cells) [µM] | Structure (SMILES) | antiproliferation activity on PC-3 cells (in words) (PC-3 cells) | further results
3 | ~4.32 µM |  |  | COc1cc2nc(N3CCN(C(=O)c4cn(CCOCC(=O)Nc5cccc6c5C(=O)N(C5CCC(=O)NC5=O)C6=O)nn4)CC3)nc(N)c2cc1OC (centres unmarked) [Compound 9a, 2-(2-(4-(4-(4-Amino-6,7-dimethoxyquinazolin-2-yl)piperazine-1-carbonyl)-1H-1,2,3-triazol-1-yl)ethoxy)-N-(2-(2,6-dioxopiperidin-3-yl)-1,3-dioxoisoindolin-4-yl)acetamide] | concentration-dependent antiproliferation activities | 
4 |  | did not show too much effect |  | COc1cc2nc(N3CCN(C(=O)c4cn(CCOCCOCC(=O)Nc5cccc6c5C(=O)N(C5CCC(=O)NC5=O)C6=O)nn4)CC3)nc(N)c2cc1OC (centres unmarked) [Compound 9b, 2-(2-(2-(4-(4-(4-Amino-6,7-dimethoxyquinazolin-2-yl)piperazine-1-carbonyl)-1H-1,2,3-triazol-1-yl)ethoxy)ethoxy)-N-(2-(2,6-dioxopiperidin-3-yl)-1,3-dioxoisoindolin-4-yl)acetamide] | much less influence | 
5 | ~2.86 µM and 2.86 µM |  | 6.12 | COc1cc2nc(N3CCN(C(=O)c4cn(CCOCCOCCOCC(=O)Nc5cccc6c5C(=O)N(C5CCC(=O)NC5=O)C6=O)nn4)CC3)nc(N)c2cc1OC (centres unmarked) [Compound 9c, 2-(2-(2-(2-(4-(4-(4-Amino-6,7-dimethoxyquinazolin-2-yl)piperazine-1-carbonyl)-1H-1,2,3-triazol-1-yl)ethoxy)ethoxy)ethoxy)-N-(2-(2,6-dioxopiperidin-3-yl)-1,3-dioxoisoindolin-4-yl)acetamide] | concentration-dependent antiproliferation activities | Dmax (α1A-AR; HEK293, read-out: maximal level of degradation (Dmax) of α1A-AR): 94%; time for α1A-AR level to recover to basal level after washout (α1A-AR; after 12 h pretreatment with 10 μmol/L, cells washed thoroughly): approximately 24 h; α1A-AR degradation after bortezomib pretreatment (in words) (α1A-AR; pretreatment of cells using bortezomib for more than 7 h): could no longer trigger the degradation; degradation activity for α1B-AR (in words) (α1B-AR): no degradation activity; influence on α1D-AR level (in words) (α1D-AR): slight influence; average tumor size and mass vs vehicle-treated group (in words) [1]: noticeably decreased; body weight (in words) ([1]; nude mice): without noticeable loss of body weight; effect on tumor growth (in words) ([1]; nude mice with PC-3 xenografts): significant antitumor effect; also recorded: significant suppression of tumor growth
